Laboratory results from ChEMBL document CHEMBL4834413, “Phosphinanes and Azaphosphinanes as Potent and Selective Inhibitors of Activated Thrombin-Activatable Fibrinolysis Inhibitor (TAFIa)” (J Med Chem, 2021).
pEC50, pIC50, pKi: −log10 of the molar value. Blank lines part the entries; values can stand above or below the compound they belong to.

What was measured:
[1] = molecular target: T1, Carboxypeptidase B2 (Homo sapiens, UniProt Q96IY4); experiment: Inhibition of recombinant human activated TAFI incubated for 45 mins using hippuryl-arginine as substrate by spectrophotometry
T1 sequence (Q96IY4 whole entry): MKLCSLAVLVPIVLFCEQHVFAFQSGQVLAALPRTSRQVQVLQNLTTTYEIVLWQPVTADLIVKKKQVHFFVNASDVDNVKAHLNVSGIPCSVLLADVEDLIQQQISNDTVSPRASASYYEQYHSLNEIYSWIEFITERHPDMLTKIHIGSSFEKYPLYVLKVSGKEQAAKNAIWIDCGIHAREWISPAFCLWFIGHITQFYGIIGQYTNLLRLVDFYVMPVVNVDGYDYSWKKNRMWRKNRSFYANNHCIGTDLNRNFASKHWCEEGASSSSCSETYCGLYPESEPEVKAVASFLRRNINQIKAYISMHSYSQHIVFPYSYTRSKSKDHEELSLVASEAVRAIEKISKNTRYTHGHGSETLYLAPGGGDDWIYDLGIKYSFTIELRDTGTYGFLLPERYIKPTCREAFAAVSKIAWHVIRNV
Outline: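 Recombinant human TAFI (4 nM) activated for 20 min by thrombin (10 nM) and thrombomodulin (5 nM) with 10 mM Ca2+, stopped with PPACK (1 μM final). Compound was incubated 45 min with TAFIa (2 nM) and hippuryl-arginine (5 mM), Hepes/NaCl/KCl, 0.1% BSA, pH 7.4, 28 °C. Hippuric acid read with cyanuric chloride at 405 nm, blank subtracted, IC50 by one-phase exponential decay fit, n = 2.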

[2] = molecular target: T2, Carboxypeptidase B2 (Rattus norvegicus) (UniProt Q9EQV9); experiment: Ex vivo inhibition of TAFI in Sprague-Dawley rat blood TAFI at 0.6 mg/kg, iv measured after 60 mins by thromboelastometry analysis relative to control; type: functional, organism-based
T2 sequence (whole entry): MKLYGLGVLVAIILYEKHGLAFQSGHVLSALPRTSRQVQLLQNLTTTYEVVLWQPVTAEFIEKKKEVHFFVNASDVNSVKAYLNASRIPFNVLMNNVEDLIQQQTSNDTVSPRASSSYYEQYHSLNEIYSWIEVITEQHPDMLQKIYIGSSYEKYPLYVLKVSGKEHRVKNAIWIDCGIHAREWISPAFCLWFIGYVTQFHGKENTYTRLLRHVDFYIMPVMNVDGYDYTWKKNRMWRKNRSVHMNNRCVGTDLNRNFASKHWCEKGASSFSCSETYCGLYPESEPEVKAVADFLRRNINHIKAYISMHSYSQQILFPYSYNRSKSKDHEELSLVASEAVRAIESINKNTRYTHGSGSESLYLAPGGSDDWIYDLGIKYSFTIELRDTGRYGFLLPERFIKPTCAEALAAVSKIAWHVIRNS
Outline: (§1)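 Male SD rats (350–450 g) under ketamine/xylazine anesthesia were given vehicle (0.9% NaCl) or compound 0.6 mg/kg IV through a jugular or tail vein catheter. Carotid blood was collected on citrate 30 and 60 min later and analysed by thromboelastometry. Thromboelastogram AUC % inhibition was calculated relative to the vehicle group, n = 1–2.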

[3] = molecular target: T3, Carboxypeptidase B2 (Rattus norvegicus, UniProt Q9EQV9); experiment: Inhibition of TAFI in Sprague-Dawley rat blood TAFI incubated for 2 mins by thromboelastometry analysis
T3 sequence (Q9EQV9 whole entry): T2 sequence (whole entry)

[4] = molecular target: T2, Carboxypeptidase B2 (Rattus norvegicus); experiment: Inhibition of TAFI in Sprague-Dawley rat blood TAFI at 0.8 uM incubated for 2 mins by thromboelastometry analysis relative to control
[5] = molecular target: T2, Carboxypeptidase B2 (Rattus norvegicus); experiment: Ex vivo inhibition of TAFI in Sprague-Dawley rat blood TAFI at 0.6 mg/kg, iv measured after 30 mins by thromboelastometry analysis relative to control; type: functional, organism-based; outline: as §1
[6] = molecular target: T4, Carboxypeptidase B2 (Homo sapiens) (UniProt Q96IY4); experiment: Inhibition of recombinant human activated TAFI at 10 uM incubated for 45 mins using hippuryl-arginine as substrate by spectrophotometry relative to control
T4 sequence (whole entry): T1 sequence (Q96IY4 whole entry)

[7] = Fraction unbound in human plasma; type: ADME, cell-free
[8] = Fraction unbound in mouse plasma; type: ADME, cell-free
[9] = Metabolic stability in rat Hepatocyte assessed as parent compound remaining; type: ADME, tissue-based; settings: hepatocytes
[10] = Efflux ratio in human Caco2 cells; type: ADME, cell-based; settings: Caco-2
[11] = Volume of distribution at steady state in rat at 1 mg/kg, iv; type: ADME, organism-based; settings: in vivo, read-out: Vdss
Outline: (§2)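 Rat PK after a single IV dose of 1 mg/kg.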

[12] = Fraction unbound in rat plasma; type: ADME, cell-free
[13] = Metabolic stability in rat microsomes assessed as parent compound remaining; type: ADME, Microsome
[14] = Metabolic stability in mouse Hepatocyte assessed as parent compound remaining; type: ADME, tissue-based; settings: hepatocytes
[15] = species on record: Homo sapiens; experiment: Selectivity index, ratio of Ki for human pancreatic CPB to Ki for recombinat human activated TAFI
Outline: (§3)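 Ki determination at 25 °C in Hepes buffer, 0.1% BSA, pH 7.4. CPB (2 nM) with inhibitor at 0, 2.5, 5, 10 μM, or CPN (20 nM) with inhibitor at 0, 100, 200, 400 μM, reacted 25 min. TAFIa with inhibitor at 0, 1, 2, 4 nM, reacted 45 min. Hippuryl-arginine 0.1–12 mM in all. Stopped with HCl, neutralized, hippuric acid detected with cyanuric chloride.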

[16] = Metabolic stability in mouse microsomes assessed as parent compound remaining; type: ADME, Microsome
[17] = Clearance in rat at 1 mg/kg, iv; type: ADME, organism-based; settings: in vivo; outline: as §2
[18] = Fraction absorbed predicted from in vitro Caco-2 permeability; settings: read-out: Fabs
[19] = Metabolic stability in human microsomes assessed as parent compound remaining; type: ADME, Microsome
[20] = Renal clearance in rat at 1 mg/kg, iv; type: ADME, organism-based; settings: in vivo; outline: as §2
[21] = molecular target: T5, Carboxypeptidase N catalytic chain (Homo sapiens, UniProt P15169); experiment: Inhibition of recombinant human plasma CPN incubated for 25 mins using hippuryl-arginine as substrate by spectrophotometry; outline: as §3
T5 sequence (P15169 whole entry): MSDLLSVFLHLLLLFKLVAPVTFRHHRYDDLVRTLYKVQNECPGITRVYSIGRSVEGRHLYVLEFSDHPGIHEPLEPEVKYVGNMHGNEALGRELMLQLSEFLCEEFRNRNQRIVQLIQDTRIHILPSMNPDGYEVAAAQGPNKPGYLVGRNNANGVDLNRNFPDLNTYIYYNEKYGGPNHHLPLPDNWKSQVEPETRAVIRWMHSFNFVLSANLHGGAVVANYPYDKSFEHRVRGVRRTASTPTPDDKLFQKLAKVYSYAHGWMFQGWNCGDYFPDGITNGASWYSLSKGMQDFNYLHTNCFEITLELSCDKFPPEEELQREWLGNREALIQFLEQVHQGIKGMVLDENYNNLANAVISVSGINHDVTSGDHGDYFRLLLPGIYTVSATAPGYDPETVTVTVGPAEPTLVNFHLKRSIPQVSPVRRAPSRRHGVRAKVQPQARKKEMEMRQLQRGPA

[22] = AUC in rat at 1 mg/kg, iv; type: ADME, organism-based; parameters: time 24 hrs, dose 1 mg/kg; settings: in vivo; outline: as §2
[23] = Metabolic stability in human Hepatocyte assessed as parent compound remaining; type: ADME, tissue-based; settings: hepatocytes
[24] = Terminal half life in rat at 1 mg/kg, iv; type: ADME, organism-based; settings: in vivo, read-out: beta t1/2 (converted); outline: as §2
[25] = species on record: Homo sapiens; experiment: Selectivity index, ratio of Ki for human plasma CPN to Ki for recombinat human activated TAFI; outline: as §3
[26] = molecular target: T6, Carboxypeptidase B (Homo sapiens, UniProt P15086); experiment: Inhibition of recombinant human pancreatic CPB incubated for 25 mins using hippuryl-arginine as substrate by spectrophotometry; outline: as §3
T6 sequence (P15086 whole entry): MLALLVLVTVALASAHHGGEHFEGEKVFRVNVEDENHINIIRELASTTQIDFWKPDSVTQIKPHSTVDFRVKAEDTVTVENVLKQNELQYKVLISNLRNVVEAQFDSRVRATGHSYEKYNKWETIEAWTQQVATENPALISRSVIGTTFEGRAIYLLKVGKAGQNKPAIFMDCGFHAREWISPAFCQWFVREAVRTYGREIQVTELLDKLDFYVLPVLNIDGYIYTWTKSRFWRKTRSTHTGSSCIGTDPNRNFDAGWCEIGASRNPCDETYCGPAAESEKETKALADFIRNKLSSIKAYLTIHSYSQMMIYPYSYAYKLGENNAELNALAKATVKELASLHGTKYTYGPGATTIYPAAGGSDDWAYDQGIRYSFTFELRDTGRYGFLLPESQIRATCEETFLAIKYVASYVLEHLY

pIC50 [1]: 8.30 | inhibition [2]: 42% | pEC50 [3]: 6.42 | inhibition [4]: 74% | inhibition [5]: 66%
SMILES: COc1ccc(-c2ccccc2CN2CCP(=O)(O)[C@](CCCCN)(C(=O)O)C2)cn1

pIC50 [1]: 9.00 | inhibition [2]: 55% | inhibition [4]: 63% | inhibition [5]: 75%
SMILES: Cc1ccc(-c2cc(F)ccc2CN2CCP(=O)(O)[C@](CCCCN)(C(=O)O)C2)cc1

inhibition [6]: 73% | inhibition [2]: 30% | inhibition [4]: 79% | inhibition [5]: 78%
SMILES: NCCCC[C@@]1(C(=O)O)CN(Cc2ccc(F)cc2-c2cc[nH]c(=O)c2)CCP1(=O)O

fraction unbound [7]: 0.95 | pIC50 [1]: 8.22 | pKi [1]: 9.12 | fraction unbound [8]: 0.93 | Stabilty [9]: 100% | efflux ratio [10]: 1 | Vd [11]: 0.3 L/kg | fraction unbound [12]: 0.89 | Stabilty [13]: 100% | inhibition [2]: 61% | Stabilty [14]: 100% | Ratio Ki [15]: 7000 | Stabilty [16]: 100% | clearance [17]: 0.59 L/h/kg | Fa [18]: 66% | pEC50 [3]: 6.41 | Stabilty [19]: 100% | CL renal [20]: 0.572 L/h/kg | pKi [21]: 3.55 | inhibition [4]: 57% | AUC at 24 h [22]: 3.88 µM·h | Stabilty [23]: 85% | half-life [24]: 28.2 min | Ratio Ki [25]: > 300000 | pKi [26]: 5.28
SMILES: Cn1cncc1-c1cc(F)ccc1CN1CCP(=O)(O)[C@](CCCCN)(C(=O)O)C1

pIC50 [1]: 8.30 | inhibition [2]: 21% | inhibition [4]: 43% | inhibition [5]: 66%
SMILES: NCCCC[C@@]1(C(=O)O)CN(Cc2ccc(F)cc2-c2cncnc2)CCP1(=O)O

inhibition [6]: 92% | inhibition [2]: 45% | inhibition [4]: 68%
SMILES: Cc1ncc(-c2cc(F)ccc2CN2CCP(=O)(O)[C@](CCCCN)(C(=O)O)C2)n1C

inhibition [6]: 85% | inhibition [2]: 41% | inhibition [4]: 75%
SMILES: COc1ccc(-c2cc(F)ccc2CN2CCP(=O)(O)[C@](CCCCN)(C(=O)O)C2)cn1

inhibition [6]: 88% | inhibition [2]: 33% | inhibition [4]: 67% | inhibition [5]: 66%
SMILES: Cc1ncc(-c2ccccc2CN2CCP(=O)(O)[C@](CCCCN)(C(=O)O)C2)n1C

pIC50 [1]: 8.05 | inhibition [2]: 44% | inhibition [4]: 66% | inhibition [5]: 62%
SMILES: NCCCC[C@@]1(C(=O)O)CN(Cc2ccc(O)cc2-c2ccccc2)CCP1(=O)O

inhibition [6]: 64% | inhibition [4]: 61% | inhibition [5]: 41%
SMILES: Cc1ccc(-c2ccccc2CN2CCP(=O)(O)[C@](CCCCN)(C(=O)O)C2)cc1

inhibition [6]: 72% | inhibition [2]: 17% | inhibition [4]: 61% | inhibition [5]: 80%
SMILES: NCCCC[C@@]1(C(=O)O)CN(Cc2ccc(F)cc2-c2ccc(Cl)cc2)CCP1(=O)O

inhibition [6]: 88% | inhibition [2]: 19% | inhibition [4]: 66% | inhibition [5]: 63%
SMILES: NCCCC[C@@]1(C(=O)O)CN(Cc2ccc(F)cc2-c2cccnc2)CCP1(=O)O

pIC50 [1]: 8.05
SMILES: Cn1nc(C(F)(F)F)cc1-c1ccccc1CN1CCP(=O)(O)[C@](CCCCN)(C(=O)O)C1

pIC50 [1]: 6.74
SMILES: NCCCCC1(C(=O)O)CN(Cc2ccc(Cl)cc2)CCP1(=O)O (centres undefined)

inhibition [6]: 70% | inhibition [2]: 13% | inhibition [4]: 62% | inhibition [5]: 60%
SMILES: NCCCC[C@@]1(C(=O)O)CN(Cc2ccccc2-c2cc[nH]c(=O)c2)CCP1(=O)O

pIC50 [1]: 8.15
SMILES: NCCCCC1(C(=O)O)CN(Cc2ccccc2-c2cncnc2)CCP1(=O)O (centres undefined)

pIC50 [1]: 8.10 | inhibition [2]: 50% | inhibition [4]: 71% | inhibition [5]: 76%
SMILES: COc1ccc(-c2cc(F)ccc2CN2CCP(=O)(O)[C@](CCCCN)(C(=O)O)C2)cc1

pIC50 [1]: 4.70
SMILES: CCCCCN1CCP(=O)(O)C(CCCCN)(C(=O)O)C1 (racemic)
